This is an account of results in ChEMBL document CHEMBL1153564 (Antimicrob Agents Chemother, 2008).

One may read the MIC as the smallest concentration in the dilution series that meets the test's criterion for growth inhibition. A word on the ED50: it is the midpoint of the dose-response relation.

Series [1] relates to Nakaseomyces glabratus. Description: Antifungal activity against Candida glabrata 5376 infected in neutropenic ICR/Swiss mouse candidiasis model assessed as dose required to maintain […] of 3.71 +/- 0.21 log10CFU per kidney administered intraperitoneally every 16 hrs up to 4 days measured per 96 hrs.
In series [2] the test system is Candida albicans. Description: Antifungal activity against Candida albicans 98-17 infected in neutropenic ICR/Swiss mouse candidiasis model assessed as dose required to maintain […] of 3.81 +/- 0.33 log10CFU per kidney administered intraperitoneally every 24 hrs up to 4 days measured per 24 hrs. The class given is functional. Put shortly:
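Neutropenic mice (cyclophosphamide sc on days −4, −1 and +2) were infected iv 2 h before therapy. Five total doses from 0.078 to 20 mg/kg/24 h were given ip q24h for 4 days, three mice per regimen. Kidney CFU were measured at the end of therapy. Static and 1-log-kill doses were derived from a Hill sigmoid dose-effect fit.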

Series [3] concerns Candida albicans. Kind of series: Antifungal activity against Candida albicans 98-210 assessed as complete growth inhibition after 24 hrs by CLSI end point method. The class given is functional. As to conditions: 98-210, 24 h. Put shortly: (§1)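 CLSI M27-A2 broth dilution. Two end points read against the drug-free control well: partial inhibition (CLSI end point) and complete inhibition. Run in duplicate on four separate occasions; value is the mean. Drug stock in DMSO, diluted in 0.9% NaCl.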

The subject of series [4] is Nakaseomyces glabratus. Kind of series: Antifungal activity against Candida glabrata 5376 infected in neutropenic ICR/Swiss mouse candidiasis model assessed as dose required for 1-log10 reduction in […] per kidney administered intraperitoneally every 16 hrs up to 4 days measured per 96 hrs. The class given is functional. Put shortly: (§2)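 Neutropenic ICR/Swiss mice infected i.v. with the strain; therapy began 2 h later. Total doses of 1.25–320 mg/kg/96 h were given i.p. as 1, 2, 4 or 6 doses (q96h, q48h, q24h, q16h), three mice per regimen. Kidney CFU were counted after 4 days. Effect is the change from untreated controls at the end of therapy.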

Series [5] has as its system Nakaseomyces glabratus. Kind of series: Antifungal activity against Candida glabrata 32930 infected in neutropenic ICR/Swiss mouse candidiasis model assessed as dose required to maintain […] of 1.83 +/- 0.54 log10CFU per kidney administered intraperitoneally every 24 hrs up to 4 days measured per 24 hrs. The class given is functional.
For series [6], the system named is Nakaseomyces glabratus. Kind of series: Antifungal activity against Candida glabrata 5376 infected in neutropenic ICR/Swiss mouse candidiasis model assessed as dose required for 1-log10 reduction in […] per kidney administered intraperitoneally every 24 hrs up to 4 days measured per 96 hrs. In kind it is functional. Summed up: as §2
The subject of series [7] is Candida albicans. Kind of series: Antifungal activity against Candida albicans K-1 infected in neutropenic ICR/Swiss mouse candidiasis model assessed as […] burden per kidney administered intraperitoneally every 48 hrs up to 4 days measured per 96 hrs. In kind it is functional. As to conditions: K-1, Kidney, ip. Summed up: (§3)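 Neutropenic mice were infected iv with C. albicans K-1 2 h before therapy. Total doses of 1.25, 5, 20, 80 and 320 mg/kg/96 h were split into 1, 2, 4 or 6 ip doses (q96h, q48h, q24h, q16h), three mice per regimen. Effect is the log10 CFU/kidney relative to untreated controls at 96 h. Static and 1-log doses were taken from a Hill model fit.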

The test system of series [8] is Nakaseomyces glabratus. Kind of series: Antifungal activity against Candida glabrata 570 infected in neutropenic ICR/Swiss mouse candidiasis model assessed as fungal count per kidney administered 2 hrs postinfection measured up to 48 hrs. The class given is functional. Put shortly: (§4)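 Female ICR/Swiss mice (23–27 g) made neutropenic with cyclophosphamide s.c. (150 mg/kg day −4, 100 mg/kg day −1, 100 mg/kg day +2). Infected by tail vein with 0.1 ml inoculum (~6.1 log10 CFU/ml). Kidneys of untreated mice were homogenised and plated on SDA for 24 h at 35°C. Growth over 48 h is given as log10 CFU/kidney.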

The subject of series [9] is Candida albicans. Kind of series: Antifungal activity against Candida albicans K-1 infected in neutropenic ICR/Swiss mouse candidiasis model assessed as reduction of […] in kidney at 5 mg/kg, ip administered 2 hrs postinfection as single dose measured after 96 hrs post dosing by time-kill assay. The class given is functional, organism-based. Also on record: dose 5 mg/kg. Summed up: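 Single ip dose (20, 5 or 1.25 mg/kg) given 2 h after iv infection of neutropenic mice with K-1. Three treated and three control mice were sampled at intervals over 96 h for kidney CFU. PAFE is the time for treated burden to rise 1 log10 after serum levels fall below MIC, minus the same time in controls. Free drug was taken as 1%.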

Series [10] has as its system Candida albicans. Description: Antifungal activity against Candida albicans 98-17 infected in neutropenic ICR/Swiss mouse candidiasis model assessed as fungal count per kidney administered 2 hrs postinfection measured up to 48 hrs. In kind it is functional. Put shortly: (§5)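 Untreated neutropenic mice infected via the tail vein (inoculum about 6.1 log10 CFU/ml, 0.1 ml). Growth is the rise in kidney CFU over 48 h. Kidneys were homogenised, serially diluted 1:10 and plated on SDA for 24 h at 35°C. Mean of three mice.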

Series [11] relates to Nakaseomyces glabratus. Description: Antifungal activity against Candida glabrata 35315 infected in neutropenic ICR/Swiss mouse candidiasis model assessed as fungal count per kidney administered 2 hrs postinfection measured up to 48 hrs. In kind it is functional. Put shortly:
as §4

Series [12] has as its system Candida albicans. Kind of series: Antifungal activity against Candida albicans K-1 infected in neutropenic ICR/Swiss mouse candidiasis model assessed as dose required for 1-log10 reduction in […] per kidney administered intraperitoneally every 24 hrs up to 4 days measured per 24 hrs. In kind it is functional.
Series [13] deals with Nakaseomyces glabratus. Description: Antifungal activity against Candida glabrata 5376 infected in neutropenic ICR/Swiss mouse candidiasis model assessed as suppression of fungal regrowth at 20 mg/kg, ip administered 2 hrs postinfection as single dose by time-kill assay. In kind it is functional, organism-based. Also on record: dose 20 mg/kg. Put shortly:
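Neutropenic mice were infected i.v. and 2 h later given a single i.p. dose (1.25, 5 or 20 mg/kg). Groups of three treated and three control mice were killed at intervals over 96 h, and kidney CFU were counted on SDA (limit 100 CFU/ml). The post-antifungal effect is t − c: the time for a 1 log10 CFU/kidney increase once serum levels fall below the MIC in treated mice, minus the same time in controls.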

Series [14] concerns Candida albicans. Description: Antifungal activity against Candida albicans K-1 infected in neutropenic ICR/Swiss mouse candidiasis model assessed as fungal count per kidney administered 2 hrs postinfection measured up to 48 hrs. The class given is functional. Put shortly: as §5
Series [15] has as its system Candida albicans. Kind of series: Antifungal activity against Candida albicans K-1 infected in neutropenic ICR/Swiss mouse candidiasis model assessed as dose required to maintain […] of 3.90 +/- 0.15 log10CFU per kidney administered intraperitoneally every 24 hrs up to 4 days measured per 96 hrs. The class given is functional. Summed up:
as §3

Series [16] relates to Nakaseomyces glabratus. Description: Antifungal activity against Candida glabrata 5376 infected in neutropenic ICR/Swiss mouse candidiasis model assessed as […] burden per kidney administered intraperitoneally every 48 hrs up to 4 days measured per 96 hrs. In kind it is functional. As to conditions: Nakaseomyces glabratus, 5376, Kidney, ip. Put shortly: as §2
The next series relates to Serum. Description: Fraction unbound in Candida albicans K-1 infected neutropenic ICR/Swiss mouse serum at 20 mg/kg, ip administered 2 hrs postinfection as single dose measured after 12 hrs. In kind it is ADME, organism-based. Also on record: dose 20 mg/kg, route intraperitoneal. As to conditions: in vivo.
Series [17] concerns Nakaseomyces glabratus. Kind of series: Antifungal activity against Candida glabrata 5376 infected in neutropenic ICR/Swiss mouse candidiasis model assessed as dose required for 1-log10 reduction in […] per kidney administered intraperitoneally once every 96 hrs measured per 96 hrs. In kind it is functional. Summed up:
as §2

Series [18] concerns Nakaseomyces glabratus. Description: Antifungal activity against Candida glabrata 33609 infected in neutropenic ICR/Swiss mouse candidiasis model assessed as fungal count per kidney administered 2 hrs postinfection measured up to 48 hrs. In kind it is functional. Summed up:
as §4

In series [19] the test system is Nakaseomyces glabratus. Kind of series: Antifungal activity against Candida glabrata 32930 assessed as complete growth inhibition after 24 hrs by CLSI end point method. In kind it is functional. As to conditions: Nakaseomyces glabratus, 32930, 24 h. Put shortly:
as §1

Each structure is given as a SMILES string. Converted amounts (≈) assume the structure as drawn. The source made the active and inactive calls. Starred links: 1 amine or outer side, 2 acyl side, 3 side chain; linkers in the order of their positions; H or OH if unused. Positions of bridges follow the written chain, without caps; N, C: chain ends. Non-standard residues stand in square brackets, D forms with d. Residues, ends and D or L forms follow the SMILES beside them. *: point of attachment. pTerphenylCO(4''-OnC5H11) = CCCCCOc1ccc(-c2ccc(-c3ccc(C(=O)*)cc3)cc2)cc1; Orn(4R-OH,5R-OH) = O=C([C@H](C[C@@H](O)[C@@H](O)N[*:3])N[*:1])[*:2]; hTyr(3S-OH,4S-OH) = N[C@H](C(=O)O)[C@H](O)[C@@H](O)c1ccc(O)cc1; Pro(3S-OH,4S-Me) = C[C@H]1CN[C@H](C(=O)O)[C@H]1O; Hyp = O=C(O)[C@@H]1C[C@@H](O)CN1

As to `CCCCCOc1ccc(-c2ccc(-c3ccc(C(=O)N[C@H]4C[C@@H](O)[C@@H](O)NC(=O)[C@@H]5[C@@H](O)[C@@H](C)CN5C(=O)[C@H]([C@@H](C)O)NC(=O)[C@H]([C@H](O)[C@@H](O)c5ccc(O)cc5)NC(=O)[C@@H]5C[C@@H](O)CN5C(=O)[C@H]([C@@H](C)O)NC4=O)cc3)cc2)cc1` [ANIDULAFUNGIN] ({pTerphenylCO(4''-OnC5H11)}-[Orn(4R-OH,5R-OH)]T[Hyp][hTyr(3S-OH,4S-OH)]T[Pro(3S-OH,4S-Me)]; lactam 1-C), the Activity in the series with Nakaseomyces glabratus [1] is 30 mg/kg; in the series on Candida albicans [2] it was 1.15 mg/kg; in the series on Nakaseomyces glabratus [4], 56.7 mg/kg; in the series on Nakaseomyces glabratus [5] it was 1.58 mg/kg; in the series on Nakaseomyces glabratus [6] it was 30.8 mg/kg; with Candida albicans [12] it was 2 mg/kg. For the same compound, the Activity in the series with Candida albicans [15] came out at 5 mg/kg; in the series with Nakaseomyces glabratus [17] it was 16.6 mg/kg. Also, the MIC with Candida albicans [3] amounted to 0.06 µg/mL (≈ 0.0526 µM); in the series with Nakaseomyces glabratus [19], 0.12 µg/mL (≈ 0.105 µM). In addition, the values for the ED50 in the series with Candida albicans [7] and in the series with Nakaseomyces glabratus [16] were 3.14 mg/kg and 13.4 mg/kg, respectively. Also, the log10cfu in the series with Nakaseomyces glabratus [8] worked out at 2.45; with Candida albicans [10], 4.3; with Nakaseomyces glabratus [11], 0.97; in the series with Candida albicans [14], 4; in the series with Nakaseomyces glabratus [18] it was 2.37. Moreover, the outcome with Candida albicans [9] and in the series with Nakaseomyces glabratus [13] was Active. The compound also showed a Fu in the series on Serum of 1%.
